Measurements taken from ChEMBL document CHEMBL1129041, “Design of orally active dual inhibitors of neutral endopeptidase and angiotensin-converting enzyme with long duration of action” (J Med Chem, 1996).

How the values were obtained:
[1] = target: T1, Angiotensin-converting enzyme (Mus musculus) (UniProt P09470); experiment: (§1) In vivo percent inhibition activity against lung Angiotensin I converting enzyme 2 hr after oral administration of a dose of 2.6 x 10e-5 mol/kg; assay type: functional, organism-based
T1 sequence (whole entry): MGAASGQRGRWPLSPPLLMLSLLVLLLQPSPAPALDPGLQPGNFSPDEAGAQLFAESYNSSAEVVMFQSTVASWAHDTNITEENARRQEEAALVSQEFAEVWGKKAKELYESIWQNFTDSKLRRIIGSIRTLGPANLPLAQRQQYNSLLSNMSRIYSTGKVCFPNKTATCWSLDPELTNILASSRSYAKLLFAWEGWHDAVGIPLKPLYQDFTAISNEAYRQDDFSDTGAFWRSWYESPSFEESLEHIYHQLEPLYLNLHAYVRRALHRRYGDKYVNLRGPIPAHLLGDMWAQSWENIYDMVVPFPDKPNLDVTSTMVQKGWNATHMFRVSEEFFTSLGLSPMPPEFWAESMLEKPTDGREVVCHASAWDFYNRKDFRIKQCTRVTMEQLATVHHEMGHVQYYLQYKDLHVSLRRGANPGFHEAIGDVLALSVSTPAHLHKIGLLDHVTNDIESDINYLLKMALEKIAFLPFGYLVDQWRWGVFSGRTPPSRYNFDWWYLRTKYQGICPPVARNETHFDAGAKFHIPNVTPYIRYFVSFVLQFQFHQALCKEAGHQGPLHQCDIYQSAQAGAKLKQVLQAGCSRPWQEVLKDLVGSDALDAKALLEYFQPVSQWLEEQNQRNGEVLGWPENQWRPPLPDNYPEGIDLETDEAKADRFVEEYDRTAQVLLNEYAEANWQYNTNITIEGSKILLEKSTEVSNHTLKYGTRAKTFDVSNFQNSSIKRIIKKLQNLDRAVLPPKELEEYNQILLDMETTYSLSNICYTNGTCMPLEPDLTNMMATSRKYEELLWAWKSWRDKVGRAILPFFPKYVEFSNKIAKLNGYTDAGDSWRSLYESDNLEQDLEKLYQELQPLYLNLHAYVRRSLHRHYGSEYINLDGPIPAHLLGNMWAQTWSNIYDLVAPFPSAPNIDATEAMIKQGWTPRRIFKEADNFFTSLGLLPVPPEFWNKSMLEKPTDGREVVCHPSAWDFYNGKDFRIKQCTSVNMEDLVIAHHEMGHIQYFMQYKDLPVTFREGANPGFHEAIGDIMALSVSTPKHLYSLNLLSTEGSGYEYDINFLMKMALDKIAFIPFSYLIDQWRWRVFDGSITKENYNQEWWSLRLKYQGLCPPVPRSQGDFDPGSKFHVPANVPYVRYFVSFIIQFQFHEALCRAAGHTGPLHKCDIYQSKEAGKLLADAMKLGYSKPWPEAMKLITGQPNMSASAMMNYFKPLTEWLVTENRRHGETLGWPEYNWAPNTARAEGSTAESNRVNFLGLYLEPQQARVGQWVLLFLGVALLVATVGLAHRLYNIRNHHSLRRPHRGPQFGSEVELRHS
Outline: (§2)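 Mice dosed orally in 10% ethanol/10% cremophor/80% water. At 2 h, [3H]trandaloprilate (0.5 µCi) given iv; 15 min later lungs homogenized at 4 °C in 50 mM Tris-HCl pH 8.0 with 1 mM NaCl, centrifuged, and radioactivity counted. Total binding from untreated mice; nonspecific binding from probe coinjected with 1000 equiv captopril.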

[2] = target: T2, Angiotensin-converting enzyme (Rattus norvegicus, UniProt P47820); experiment: In vitro inhibition of rat angiotensin I converting enzyme
T2 sequence (P47820 whole entry): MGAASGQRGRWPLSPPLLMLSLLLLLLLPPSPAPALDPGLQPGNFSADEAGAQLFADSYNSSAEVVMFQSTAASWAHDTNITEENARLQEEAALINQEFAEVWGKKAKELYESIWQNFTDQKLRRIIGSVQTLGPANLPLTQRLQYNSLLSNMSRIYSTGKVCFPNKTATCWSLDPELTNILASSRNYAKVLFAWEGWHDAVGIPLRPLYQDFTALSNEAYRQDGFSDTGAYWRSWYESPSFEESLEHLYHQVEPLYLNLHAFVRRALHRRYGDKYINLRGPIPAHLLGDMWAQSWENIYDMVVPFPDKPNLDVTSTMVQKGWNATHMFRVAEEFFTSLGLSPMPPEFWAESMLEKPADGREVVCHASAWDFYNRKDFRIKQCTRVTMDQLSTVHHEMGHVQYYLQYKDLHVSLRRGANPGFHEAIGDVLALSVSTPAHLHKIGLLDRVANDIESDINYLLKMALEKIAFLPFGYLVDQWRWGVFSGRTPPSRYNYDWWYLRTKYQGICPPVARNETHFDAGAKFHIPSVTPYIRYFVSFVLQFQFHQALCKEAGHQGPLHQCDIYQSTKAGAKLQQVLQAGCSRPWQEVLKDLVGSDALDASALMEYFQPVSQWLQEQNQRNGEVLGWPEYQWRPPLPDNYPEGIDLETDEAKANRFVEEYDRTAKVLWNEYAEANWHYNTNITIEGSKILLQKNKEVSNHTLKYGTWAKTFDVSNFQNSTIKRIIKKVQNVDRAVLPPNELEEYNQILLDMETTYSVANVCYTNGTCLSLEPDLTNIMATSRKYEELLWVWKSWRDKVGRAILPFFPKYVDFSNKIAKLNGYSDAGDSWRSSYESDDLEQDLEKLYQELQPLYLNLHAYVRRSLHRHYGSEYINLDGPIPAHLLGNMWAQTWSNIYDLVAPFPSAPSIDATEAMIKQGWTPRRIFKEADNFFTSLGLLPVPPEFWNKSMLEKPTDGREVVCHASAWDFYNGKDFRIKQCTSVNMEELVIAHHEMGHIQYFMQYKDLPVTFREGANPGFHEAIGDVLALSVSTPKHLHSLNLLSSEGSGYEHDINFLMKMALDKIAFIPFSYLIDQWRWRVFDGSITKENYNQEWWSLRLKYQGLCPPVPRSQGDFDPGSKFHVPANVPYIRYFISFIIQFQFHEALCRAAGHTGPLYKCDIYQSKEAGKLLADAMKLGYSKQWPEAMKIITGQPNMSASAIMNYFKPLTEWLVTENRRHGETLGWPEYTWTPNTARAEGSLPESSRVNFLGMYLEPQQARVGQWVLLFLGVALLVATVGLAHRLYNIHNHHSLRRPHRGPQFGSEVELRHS
Outline: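 ACE purified from rat testis, 0.02 pmol/100 µL final, preincubated 15 min at 37 °C with varying inhibitor in 50 mM Tris-HCl pH 8.0. N-Cbz-Phe-His-Leu added to 0.05 mM final, 15 min; stopped with 2 M NaOH. His-Leu measured fluorimetrically (ex 365, em 495 nm) against a His-Leu calibration curve. IC50 is the mean ± SEM of three experiments in triplicate.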

[3] = target: T1, Angiotensin-converting enzyme (Mus musculus); experiment: as §1; assay type: organism-based; outline: as §2

Row | SMILES | inhibition [1] [%] | IC50 [2] [nM] | inhibition [3] [%]
1 | O=C(NCC(=O)N1[C@@H](c2ccccc2)CC[C@H]1C(=O)O)[C@@H](S)Cc1ccccc1 | 63 | 0.55 | –
2 | Cc1ccccc1[C@H]1CC[C@@H](C(=O)O)N1C(=O)CNC(=O)[C@@H](S)Cc1ccccc1 | 57 | 3.1 | –
3 | Cc1ccc([C@H]2CC[C@@H](C(=O)O)N2C(=O)CNC(=O)[C@@H](S)Cc2ccc(O)cc2)cc1 | 33 | 2.5 | –
4 | O=C(NCC(=O)N1[C@@H](c2ccccc2O)CC[C@H]1C(=O)O)[C@@H](S)Cc1ccc(O)cc1 | 82 | 0.6 | –
5 | O=C(NCC(=O)N1[C@@H](c2cccc(O)c2)CC[C@H]1C(=O)O)[C@@H](S)Cc1ccc(O)cc1 | – | 0.7 | 89
6 | Cc1ccccc1C1CC[C@@H](C(=O)O)N1C(=O)CNC(=O)[C@@H](S)Cc1ccc(O)cc1 (single isomer, unassigned) | – | 5 | 60
7 | Cc1ccc([C@H]2CC[C@@H](C(=O)O)N2C(=O)CNC(=O)[C@@H](S)Cc2ccccc2)cc1 | 42 | 6.8 | –
